From ChEMBL document CHEMBL2086314, “Synthesis and anticonvulsant activity of new N-Mannich bases derived from 3-(2-fluorophenyl)- and 3-(2-bromophenyl)-pyrrolidine-2,5-diones. Part II” (Bioorg Med Chem, 2012)
Active and inactive are the calls of the source. No cut-off for these calls is given here.

Tests used:
Mus musculus [1] = test: Neurotoxicity in CF-1 albino mouse assessed as myoclonic jerks at 100 mg/kg, ip measured after 0.5 hrs by rotarod test; type: toxicity, organism-based; design: dose 100 mg/kg, route intraperitoneal; conditions: in vivo
Mus musculus [2] = test: Neurotoxicity in CF-1 albino mouse assessed as motor impairment, ip measured after 4 hrs by rotarod test; type: toxicity, organism-based; conditions: in vivo
Mus musculus [3] = test: Anticonvulsant activity in CF-1 albino mouse assessed as protection from maximal electric shock-induced seizures at 100 mg/kg, ip measured after 6 hrs; type: functional, organism-based; design: dose 100 mg/kg
Mus musculus [4] = test: Neurotoxicity in ip dosed CF-1 albino mouse assessed as motor impairment measured after 0.5 hrs by rotarod test; type: toxicity, organism-based; conditions: in vivo
Procedure, shortened: (§1)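 Rotarod neurotoxicity in male CF-1 mice given ip doses of 30, 100 or 300 mg/kg (0.5% methylcellulose suspension), examined 0.5 and 4 h after dosing. Impairment means failing to hold balance on the rod for 1 min. Value is the minimum dose causing toxicity in half or more of the animals; response comments are recorded.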

Mus musculus [5] = test: Anticonvulsant activity in ip dosed CF-1 albino mouse assessed as protection against subcutaneous pentylenetetrazol-induced seizures measured after 4 hrs; type: functional; conditions: read-out: MED
Procedure, shortened: (§2)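 scPTZ test in male CF-1 mice. Compound suspended in 0.5% methylcellulose/water, ip at 30, 100 or 300 mg/kg. Pentylenetetrazole 85 mg/kg (CD97, clonic seizures lasting at least 5 s) given subcutaneously at the test time, read at 0.5 and 4 h. Value is the minimum dose protecting half or more of the animals.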

Mus musculus [6] = test: Neurotoxicity in CF-1 albino mouse assessed as myoclonic jerks at 300 mg/kg, ip measured after 4 hrs by rotarod test; type: toxicity, organism-based; design: dose 300 mg/kg, route intraperitoneal; conditions: in vivo
Mus musculus [7] = test: Anticonvulsant activity in ip dosed CF-1 albino mouse assessed as protection against subcutaneous pentylenetetrazol-induced seizures measured after 0.5 hrs; type: functional; conditions: read-out: MED; procedure, shortened: as §2
Mus musculus [8] = test: Anticonvulsant activity in ip dosed CF-1 albino mouse assessed as protection from maximal electric shock-induced seizures measured after 4 hrs; type: functional; conditions: read-out: MED
Procedure, shortened: (§3)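 Male CF-1 mice dosed ip at 30, 100 or 300 mg/kg, suspension in 0.5% methylcellulose/water. MES: corneal electrodes primed with electrolyte containing anaesthetic, 50 mA, 60 Hz, 0.2 s. Examined 0.5 and 4 h after dosing. Value is the minimum dose protecting half or more of the animals.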

Mus musculus [9] = test: Anticonvulsant activity in CF-1 albino mouse assessed as protection from maximal electric shock-induced seizures at 300 mg/kg, ip measured after 0.5 hrs; type: functional, organism-based; design: dose 300 mg/kg; procedure, shortened: as §3
Rattus norvegicus [10] = test: Anticonvulsant activity in Sprague-Dawley rat assessed as protection from maximum electric shock-induced seizures at 30 mg/kg, po measured after 2 hrs; type: functional
Procedure, shortened: (§4)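 Male Sprague–Dawley rats, four per group, given 30 mg/kg orally as a suspension in 0.5% methylcellulose/water. MES stimulus 150 mA, 60 Hz, 0.2 s via corneal electrodes. Tested at 0.25, 0.5, 1, 2 and 4 h; value is rats protected out of four.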

Mus musculus [11] = test: Anticonvulsant activity in CF-1 albino mouse assessed as protection against subcutaneous pentylenetetrazol-induced seizures at 300 mg/kg, ip measured after 4 hrs; type: functional, organism-based; design: dose 300 mg/kg; procedure, shortened: as §2
Mus musculus [12] = test: Anticonvulsant activity in CF-1 albino mouse assessed as protection against 6 Hz psychomotor seizure at 100 mg/kg, ip measured after 2 hrs; type: functional; conditions: route intraperitoneal
Procedure, shortened: (§5)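 6-Hz psychomotor seizure in male CF-1 mice, compound suspended in 0.5% methylcellulose/water, given ip (100 or 75 mg/kg). Corneal stimulation with 0.2 ms monopolar rectangular pulses at 6 Hz for 3 s, 32 mA, constant-current device. Protected if normal exploratory behaviour resumes within 10 s. Tested 0.25–4 h after dosing; value is mice protected out of four.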

Rattus norvegicus [13] = test: Anticonvulsant activity in po dosed maximum electric shock-induced Sprague-Dawley rat assessed as time of peak effect; type: functional
Procedure, shortened: (§6)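 Male Sprague–Dawley rats dosed orally (0.5% methylcellulose suspension). MES 150 mA, 60 Hz, 0.2 s; rotarod impairment is failure to keep balance for 1 min. Groups of eight, at the previously estimated time of peak effect, with doses varied until at least three points fell in the 10–90% range. ED50/TD50 with 95% confidence intervals from regression; PI = TD50/ED50.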

Mus musculus [14] = test: Anticonvulsant activity in CF-1 albino mouse assessed as protection against 6 Hz psychomotor seizure at 100 mg/kg, ip measured after 0.25 hrs; type: functional; conditions: route intraperitoneal; procedure, shortened: as §5
Mus musculus [15] = test: Anticonvulsant activity in CF-1 albino mouse assessed as protection against 6 Hz psychomotor seizure at 100 mg/kg, ip measured after 1 hr; type: functional; conditions: route intraperitoneal; procedure, shortened: as §5
[16] = Neurotoxicity in po dosed Sprague-Dawley rat assessed as motor impairment measured at time of peak effect by rotarod test; type: toxicity, organism-based; conditions: in vivo; procedure, shortened: as §6
Rattus norvegicus [17] = test: Anticonvulsant activity in Sprague-Dawley rat assessed as protection from maximum electric shock-induced seizures at 30 mg/kg, po measured after 0.5 hrs; type: functional; procedure, shortened: as §4
Mus musculus [18] = test: Anticonvulsant activity in CF-1 albino mouse assessed as protection against 6 Hz psychomotor seizure at 100 mg/kg, ip measured after 4 hrs; type: functional; conditions: route intraperitoneal; procedure, shortened: as §5
Mus musculus [19] = test: Anticonvulsant activity in CF-1 albino mouse assessed as protection against 6 Hz psychomotor seizure at 100 mg/kg, ip measured after 0.5 hrs; type: functional; conditions: route intraperitoneal; procedure, shortened: as §5
Rattus norvegicus [20] = test: Anticonvulsant activity in Sprague-Dawley rat assessed as protection from maximum electric shock-induced seizures at 30 mg/kg, po measured after 4 hrs; type: functional; procedure, shortened: as §4
Rattus norvegicus [21] = test: Neurotoxicity in Sprague-Dawley rat assessed as motor impairment at 30 mg/kg, po by rotarod test; type: toxicity, organism-based; design: dose 30 mg/kg, route oral; conditions: in vivo
Procedure, shortened: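 Male Sprague–Dawley rats, four animals, oral 30 mg/kg in 0.5% methylcellulose/water. Motor impairment on the rotarod (failure to keep balance for 1 min) assessed alongside MES at five times from 0.25 to 4 h.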

Mus musculus [22] = test: Neurotoxicity in CF-1 albino mouse assessed as myoclonic jerks at 300 mg/kg, ip measured after 0.5 hrs by rotarod test; type: toxicity, organism-based; design: dose 300 mg/kg, route intraperitoneal; conditions: in vivo
Rattus norvegicus [23] = test: Anticonvulsant activity in po dosed Sprague-Dawley rat assessed as protection from maximum electric shock-induced seizures; type: functional; procedure, shortened: as §6
Rattus norvegicus [24] = test: Anticonvulsant activity in Sprague-Dawley rat assessed as protection from maximum electric shock-induced seizures at 30 mg/kg, po measured after 1 hr; type: functional; procedure, shortened: as §4
Mus musculus [25] = test: Neurotoxicity in CF-1 albino mouse assessed as motor impairment at 300 mg/kg, ip measured after 0.5 hrs by rotarod test; type: toxicity, organism-based; design: dose 300 mg/kg, route intraperitoneal; conditions: in vivo; procedure, shortened: as §1
Mus musculus [26] = test: Neurotoxicity in CF-1 albino mouse assessed as motor impairment at 300 mg/kg, ip measured after 4 hrs by rotarod test; type: toxicity, organism-based; design: dose 300 mg/kg, route intraperitoneal; conditions: in vivo; procedure, shortened: as §1
Rattus norvegicus [27] = test: Anticonvulsant activity in Sprague-Dawley rat assessed as protection from maximum electric shock-induced seizures at 30 mg/kg, po measured after 0.25 hrs; type: functional; procedure, shortened: as §4
Mus musculus [28] = test: Anticonvulsant activity in ip dosed CF-1 albino mouse assessed as protection from maximal electric shock-induced seizures measured after 0.5 hrs; type: functional; conditions: read-out: MED; procedure, shortened: as §3
Mus musculus [29] = test: Neurotoxicity in CF-1 albino mouse assessed as inability to grasp rotarod at 300 mg/kg, ip measured after 0.5 hrs by rotarod test; type: toxicity, organism-based; design: dose 300 mg/kg, route intraperitoneal; conditions: in vivo; procedure, shortened: as §1
Mus musculus [30] = test: Anticonvulsant activity in CF-1 albino mouse assessed as protection against subcutaneous pentylenetetrazol-induced seizures at 300 mg/kg, ip measured after 0.5 hrs; type: functional, organism-based; design: dose 300 mg/kg; procedure, shortened: as §2
Mus musculus [31] = test: Anticonvulsant activity in ip dosed maximal electric shock-induced CF-1 albino mouse assessed as time of peak effect; type: functional
Procedure, shortened: (§7)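 ED50 and TD50 determined in male CF-1 mice after ip dosing (0.5% methylcellulose suspension) at the previously estimated time of peak effect. MES 50 mA, 60 Hz, 0.2 s. Groups of eight, with doses varied until at least three points fell between 10–90% protection or motor impairment. Regression gives ED50/TD50 with 95% confidence intervals; PI = TD50/ED50.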

Rattus norvegicus [32] = species: Rattus norvegicus; test: Protective index, ratio of TD50 for Sprague-Dawley rat to ED50 for Sprague-Dawley rat assessed as protection from maximum electric shock-induced seizures; type: functional; procedure, shortened: as §6
Mus musculus [33] = species: Mus musculus; test: Protective index, ratio of TD50 for CF-1 albino mouse to ED50 for CF-1 albino mouse assessed as protection from maximum electric shock-induced seizures; type: functional; procedure, shortened: as §7

Row | SMILES | MTC (Mus musculus [2]) | MTC (Mus musculus [4]) | minimal effective dose (Mus musculus [7]) | minimal effective dose (Mus musculus [8]) | Activity (Rattus norvegicus [10]) | Activity (Mus musculus [11]) | Activity (Mus musculus [12]) | Time (Rattus norvegicus [13]) | Activity (Mus musculus [14]) | Activity (Mus musculus [15]) | TD50 [16] | Activity (Rattus norvegicus [17]) | Activity (Mus musculus [18]) | Activity (Mus musculus [19]) | Activity (Rattus norvegicus [20]) | Activity (Rattus norvegicus [21]) | Activity (Mus musculus [22]) | Activity (Rattus norvegicus [24]) | Activity (Mus musculus [26]) | Activity (Rattus norvegicus [27]) | also measured
1 | O=C1CC(c2ccccc2Br)C(=O)N1CN1CCN(c2ncccn2)CC1 (racemic) | 300 mg/kg | 300 mg/kg | 100 mg/kg | 100 mg/kg | – | – | – | – | – | – | – | – | – | – | – | – | – | – | – | – | Activity (Mus musculus [1]): Toxic; Activity (Mus musculus [3]): Active; minimal effective dose (Mus musculus [5]): 300 mg/kg; Activity (Mus musculus [6]): Toxic; Activity (Mus musculus [9]): inactive
2 | Cl.Cl.O=C1CC(c2ccccc2F)C(=O)N1CN1CCN(CCO)CC1 (racemic) | – | – | 300 mg/kg | 100 mg/kg | 25% | inactive | 0% | 0.5 h | 50% | 0% | > 500 mg/kg | 25% | 0% | 25% | 25% | Non-toxic | Toxic | 50% | Non-toxic | 25% | ED50 (Rattus norvegicus [23]): > 500 mg/kg; Activity (Mus musculus [25]): Non-toxic
3 | O=C1CC(c2ccccc2F)C(=O)N1CN1CCN(Cc2ccccc2)CC1 (racemic) | – | 300 mg/kg | 300 mg/kg | 300 mg/kg | – | inactive | 0% | – | 0% | 0% | – | – | 0% | 25% | – | – | Toxic | – | Non-toxic | – | minimal effective dose (Mus musculus [28]): 300 mg/kg; Activity (Mus musculus [29]): Toxic
4 | O=C1NC(=O)C(c2ccccc2)(c2ccccc2)N1 [PHENYTOIN] | 100 mg/kg | 100 mg/kg | – | 30 mg/kg | 75% | inactive | – | 2 h | – | – | > 100 mg/kg | 100% | – | – | 75% | Non-toxic | – | 75% | – | 25% | Activity (Mus musculus [30]): inactive; minimal effective dose (Mus musculus [28]): 30 mg/kg; Time (Mus musculus [31]): 1 h; Ratio TD50/ED50 (Rattus norvegicus [32]): 3.6; Ratio TD50/ED50 (Mus musculus [33]): 7.74
